{"source": "ChEMBL document CHEMBL2062466", "about": "“Synthesis, DNA binding and antileishmanial activity of low molecular weight bis-arylimidamides” (Eur J Med Chem, 2012)", "key": {"L6": {"test_system": "L6", "experiment": "Cytotoxicity against rat L6 cells", "assay_type": "cell-based"}, "Leishmania amazonensis": {"test_system": "Leishmania amazonensis", "experiment": "Antileishmanial activity against intracellular Leishmania amazonensis", "assay_type": "functional, organism-based"}, "Nucleic Acid": {"test_system": "Nucleic Acid", "experiment": "Binding affinity to poly(dA-dT)n DNA assessed as increase in melting temperature at 0.3 mol compound per mole of DNA by spectrophotometry", "assay_type": "nucleic-acid assay", "how_it_was_run": "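Thermal melting monitored by UV absorbance in 1 cm quartz cuvettes, heated at 0.5 °C/min under thermistor control. CAC 10 buffer: cacodylic acid 10 mM, EDTA 1 mM, NaCl 100 mM, pH 7.0. DNA concentration set from absorbance at 260 nm. Complex at 0.3 mol compound per mol DNA, with DNA alone as control. ΔTm taken from the peak of first-derivative (dA/dT) curves.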"}, "Mus musculus [1]": {"test_system": "Mus musculus", "experiment": "Toxicity in uninfected mouse assessed as induction of severe tremors at 30 mg/kg, ip measured 10 mins post dose", "assay_type": "organism-based", "design": "dose 30 mg/kg, route intraperitoneal", "settings": "in vivo"}, "[2]": {"experiment": "Selectivity index, ratio of IC50 for rat L6 cells to IC50 for intracellular Leishmania donovani", "assay_type": "toxicity, cell-based"}, "Mus musculus [3]": {"test_system": "Mus musculus", "experiment": "Toxicity in uninfected mouse assessed as induction of severe tremors at 10 mg/kg, ip measured 40 mins post dose", "assay_type": "organism-based", "design": "dose 10 mg/kg, route intraperitoneal", "settings": "in vivo"}, "Leishmania donovani": {"test_system": "Leishmania donovani", "experiment": "Antileishmanial activity against intracellular Leishmania donovani", "assay_type": "functional, organism-based"}}}
{"smiles": "N=C(Nc1ccc(COCc2ccc(NC(=N)c3ccccn3)cc2)cc1)c1ccccn1", "values": [{"measurement": "IC50", "setting": "L6", "result": 21.6, "unit": "µM"}, {"measurement": "IC50", "setting": "Leishmania amazonensis", "result": 1.1, "unit": "µM"}, {"measurement": "ΔTm", "setting": "Nucleic Acid", "result": 4, "unit": "°C"}]}
{"smiles": "N=C(Nc1ccc(NC(=N)c2ccccn2)cc1)c1ccccn1", "values": [{"measurement": "IC50", "setting": "L6", "result": "> 212", "unit": "µM"}, {"measurement": "IC50", "setting": "Leishmania amazonensis", "result": "> 10", "unit": "µM"}, {"measurement": "ΔTm", "setting": "Nucleic Acid", "result": 0, "unit": "°C"}]}
{"smiles": "Cl.Cl.N=C(Nc1ccc(-c2ccc(NC(=N)c3ccccn3)cc2)cc1)c1ccccn1", "values": [{"measurement": "Activity", "setting": "Mus musculus [1]", "result": "Toxic"}, {"measurement": "Selectivity Index", "setting": "[2]", "result": 594}, {"measurement": "IC50", "setting": "L6", "result": 46.9, "unit": "µM"}, {"measurement": "Activity", "setting": "Mus musculus [3]", "result": "Toxic"}, {"measurement": "IC50", "setting": "Leishmania amazonensis", "result": 0.76, "unit": "µM"}, {"measurement": "ΔTm", "setting": "Nucleic Acid", "result": 6, "unit": "°C"}, {"measurement": "IC50", "setting": "Leishmania donovani", "result": 0.079, "unit": "µM"}]}
{"smiles": "N=C(Nc1ccccn1)c1ccc(C(=N)Nc2ccccn2)cc1", "values": [{"measurement": "IC50", "setting": "L6", "result": "> 202", "unit": "µM"}, {"measurement": "IC50", "setting": "Leishmania amazonensis", "result": 5.1, "unit": "µM"}, {"measurement": "ΔTm", "setting": "Nucleic Acid", "result": 0.5, "unit": "°C"}]}
{"smiles": "Cl.Cl.N=C(Nc1ccc(Oc2ccc(NC(=N)c3ccccn3)cc2)cc1)c1ccccn1", "values": [{"measurement": "Activity", "setting": "Mus musculus [1]", "result": "Toxic"}, {"measurement": "Selectivity Index", "setting": "[2]", "result": 178}, {"measurement": "IC50", "setting": "L6", "result": 5, "unit": "µM"}, {"measurement": "IC50", "setting": "Leishmania amazonensis", "result": 0.67, "unit": "µM"}, {"measurement": "ΔTm", "setting": "Nucleic Acid", "result": 5.2, "unit": "°C"}, {"measurement": "IC50", "setting": "Leishmania donovani", "result": 0.028, "unit": "µM"}]}
{"smiles": "CC(C)Oc1cc(NC(=N)c2ccccn2)ccc1-c1ccc(NC(=N)c2ccccn2)cc1OC(C)C.Cl.Cl", "values": [{"measurement": "Activity", "setting": "Mus musculus [1]", "result": "Toxic"}, {"measurement": "Selectivity Index", "setting": "[2]", "result": 916}, {"measurement": "IC50", "setting": "L6", "result": 22.9, "unit": "µM"}, {"measurement": "IC50", "setting": "Leishmania amazonensis", "result": 0.14, "unit": "µM"}, {"measurement": "ΔTm", "setting": "Nucleic Acid", "result": 0.1, "unit": "°C"}, {"measurement": "IC50", "setting": "Leishmania donovani", "result": 0.025, "unit": "µM"}]}
{"smiles": "N=C(Nc1ccc(Cc2ccc(NC(=N)c3ccccn3)cc2)cc1)c1ccccn1", "values": [{"measurement": "IC50", "setting": "L6", "result": 93.5, "unit": "µM"}, {"measurement": "IC50", "setting": "Leishmania amazonensis", "result": "> 10", "unit": "µM"}, {"measurement": "ΔTm", "setting": "Nucleic Acid", "result": 2.1, "unit": "°C"}]}
{"smiles": "N=C(Nc1ccc(NC(=N)c2ncccn2)cc1)c1ncccn1", "values": [{"measurement": "IC50", "setting": "L6", "result": "> 207", "unit": "µM"}, {"measurement": "ΔTm", "setting": "Nucleic Acid", "result": 0, "unit": "°C"}]}
{"smiles": "CC(C)Oc1cc(NC(=N)c2ccccn2)ccc1-c1ccc(-c2ccc(NC(=N)c3ccccn3)cc2OC(C)C)o1", "values": [{"measurement": "IC50", "setting": "L6", "result": 3, "unit": "µM"}, {"measurement": "ΔTm", "setting": "Nucleic Acid", "result": 6, "unit": "°C"}]}
